Measured values taken from ChEMBL document CHEMBL1137710, “Synthesis and in vitro antitumor activity of new quinoxaline derivatives” (2009).

Legend:
Assay type in all cases: functional
A498 = assay: Growth inhibition of human A498 cells after 48 hrs by sulforhodamine B assay; conditions: A498, 48 h
Outline: (§1)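 NCI 60-human-tumor-cell-line panel, with compounds tested over a 5-log dose range. Values are taken from dose-response curves as log10 molar concentrations: GI50 is 50% net growth inhibition, TGI is total growth inhibition, and LC50 is 50% net cell death.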

NCI-H460 [1] = assay: Anticancer activity against human NCI-H460 cells assessed as cell growth at 100 uM after 48 hrs by sulforhodamine B assay; conditions: NCI-H460, 48 h, read-out: Activity
HOP-92 = assay: Growth inhibition of human HOP92 cells after 48 hrs by sulforhodamine B assay; conditions: HOP-92, 48 h; outline: as §1
HCT-15 = assay: Growth inhibition of human HCT15 cells after 48 hrs by sulforhodamine B assay; conditions: HCT-15, 48 h; outline: as §1
SR = assay: Growth inhibition of human SR cells after 48 hrs by sulforhodamine B assay
Outline: (§2)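 Run in the NCI 60-human-tumour-cell-line panel, tested over a 5-log dose range. Dose–response curves gave three values per cell line, each as a log10 molar concentration: GI50 (50% inhibition of net cell growth), TGI (total inhibition of net growth) and LC50 (50% net cell death). The mean graph midpoint is the arithmetic mean over all lines, with insensitive lines entered at the highest concentration tested.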

NCI-H460 [2] = assay: Growth inhibition of human NCI-H460 cells after 48 hrs by sulforhodamine B assay; conditions: NCI-H460, 48 h; outline: as §1
T47D = assay: Growth inhibition of human T47D cells after 48 hrs by sulforhodamine B assay; outline: as §2
SN12C = assay: Growth inhibition of human SN12C cells after 48 hrs by sulforhodamine B assay; outline: as §2
TK-10 = assay: Growth inhibition of human TK10 cells after 48 hrs by sulforhodamine B assay; conditions: TK-10, 48 h; outline: as §2
MOLT-4 = assay: Growth inhibition of human MOLT4 cells after 48 hrs by sulforhodamine B assay; conditions: MOLT-4, 48 h; outline: as §1
Malme-3M = assay: Growth inhibition of human MALME-3M cells after 48 hrs by sulforhodamine B assay; outline: as §1
PC-3 = assay: Growth inhibition of human PC3 cells after 48 hrs by sulforhodamine B assay; conditions: PC-3, 48 h; outline: as §1
HT-29 = assay: Growth inhibition of human HT-29 cells after 48 hrs by sulforhodamine B assay; conditions: HT-29, 48 h; outline: as §1
ACHN = assay: Growth inhibition of human ACHN cells after 48 hrs by sulforhodamine B assay
SK-OV-3 = assay: Growth inhibition of human SKOV3 cells after 48 hrs by sulforhodamine B assay; conditions: SK-OV-3, 48 h; outline: as §1
EKVX = assay: Growth inhibition of human EKVX cells after 48 hrs by sulforhodamine B assay; outline: as §1
BT-549 = assay: Growth inhibition of human BT549 cells after 48 hrs by sulforhodamine B assay; conditions: BT-549, 48 h; outline: as §1
IGROV-1 = assay: Growth inhibition of human IGROV1 cells after 48 hrs by sulforhodamine B assay; conditions: IGROV-1, 48 h; outline: as §1
HOP-62 = assay: Growth inhibition of human HOP62 cells after 48 hrs by sulforhodamine B assay; conditions: HOP-62, 48 h; outline: as §1
A549 = assay: Growth inhibition of human A549 cells after 48 hrs by sulforhodamine B assay; conditions: A549, 48 h; outline: as §1
UACC-257 = assay: Growth inhibition of human UACC257 cells after 48 hrs by sulforhodamine B assay; conditions: UACC-257, 48 h; outline: as §2
OVCAR-8 = assay: Growth inhibition of human OVCAR8 cells after 48 hrs by sulforhodamine B assay; conditions: OVCAR-8, 48 h; outline: as §1
HL-60(TB) = assay: Growth inhibition of human HL-60(TB) cells after 48 hrs by sulforhodamine B assay; conditions: HL-60, 48 h
Outline: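 Tested only on compounds active in a three-line prescreen, in the NCI 60-human-tumour-cell-line panel over a 5-log dose range. Values come from dose–response curves as log10 molar GI50, the concentration inhibiting 50% net cell growth. Log10 TGI (total growth inhibition) and log10 LC50 (50% net cell death) were derived too. Mean graph midpoints include insensitive lines at the highest concentration tested.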

KM12 = assay: Growth inhibition of human KM12 cells after 48 hrs by sulforhodamine B assay; conditions: KM12, 48 h; outline: as §1
UO-31 = assay: Growth inhibition of human UO31 cells after 48 hrs by sulforhodamine B assay; conditions: UO-31, 48 h; outline: as §2
CCRF-CEM = assay: Growth inhibition of human CCRF-CEM cells after 48 hrs by sulforhodamine B assay; outline: as §1
DU-145 = assay: Growth inhibition of human DU145 cells after 48 hrs by sulforhodamine B assay; conditions: DU-145, 48 h; outline: as §1
MCF7 = assay: Growth inhibition of human MCF7 cells after 48 hrs by sulforhodamine B assay; conditions: MCF7, 48 h; outline: as §1
[3] = read-out: pLC50 (the source's name) (converted)

## COc1cc(CNc2nc3cc(N)cc(N)c3nc2-c2ccccc2)cc(OC)c1
A498
  GI50: 91.2 µM
A498; [3]
  CC50: > 100 µM
A498; read-out: pTGI (converted)
  TGI: > 100 µM
NCI-H460 [1]
  growth at 100 µM: -1%
HOP-92
  GI50: 1.15 µM
  LC50 (50% net cell death): 9.55 µM
HOP-92; read-out: pTGI (converted)
  TGI: 3.31 µM
HCT-15
  GI50: 19.5 µM
SR
  GI50: 3.8 µM
  LC50 (concentration giving 50% net cell death): > 100 µM
SR; read-out: pTGI (converted)
  TGI: > 100 µM
NCI-H460 [2]
  GI50: 10.5 µM
  LC50 (50% net cell kill): > 100 µM
NCI-H460 [2]; read-out: pTGI (converted)
  TGI: > 100 µM
T47D
  GI50: 1.66 µM
T47D; [3]
  CC50: > 100 µM
T47D; read-out: pTGI (converted)
  TGI: 4.57 µM
SN12C
  GI50: 11.5 µM
SN12C; [3]
  CC50: > 100 µM
SN12C; read-out: pTGI (converted)
  TGI: > 100 µM
TK-10
  GI50: 24.5 µM
TK-10; [3]
  CC50: > 100 µM
TK-10; read-out: pTGI (converted)
  TGI: 63.1 µM
MOLT-4
  GI50: 3.02 µM
  LC50: > 100 µM
MOLT-4; read-out: pTGI (converted)
  TGI: > 100 µM
Malme-3M
  GI50: 4.9 µM
Malme-3M; [3]
  CC50: > 100 µM
Malme-3M; read-out: pTGI (converted)
  TGI: 33.9 µM
PC-3
  GI50: 3.02 µM
PC-3; [3]
  CC50: > 100 µM
PC-3; read-out: pTGI (converted)
  TGI: 14.5 µM
HT-29
  GI50: 8.13 µM
  LC50: > 100 µM
HT-29; read-out: pTGI (converted)
  TGI: 44.7 µM
ACHN
  GI50: 9.33 µM
ACHN; [3]
  CC50: > 100 µM
ACHN; read-out: pTGI (converted)
  TGI: 47.9 µM
SK-OV-3
  GI50: 15.1 µM
SK-OV-3; [3]
  CC50: > 100 µM
SK-OV-3; read-out: pTGI (converted)
  TGI: 53.7 µM
EKVX
  GI50: 2.82 µM
  LC50 (50% net cell kill): > 100 µM
EKVX; read-out: pTGI (converted)
  TGI: 8.91 µM
BT-549
  GI50: 9.77 µM
BT-549; [3]
  CC50: > 100 µM
BT-549; read-out: pTGI (converted)
  TGI: > 100 µM
IGROV-1
  GI50: 8.71 µM
IGROV-1; [3]
  CC50: > 100 µM
IGROV-1; read-out: pTGI (converted)
  TGI: 56.2 µM
HOP-62
  GI50: 13.5 µM
  LC50: 72.4 µM
HOP-62; read-out: pTGI (converted)
  TGI: 31.6 µM
A549
  GI50: 33.1 µM
  LC50: > 100 µM
A549; read-out: pTGI (converted)
  TGI: > 100 µM
UACC-257
  GI50: 25.7 µM
UACC-257; [3]
  CC50: > 100 µM
UACC-257; read-out: pTGI (converted)
  TGI: > 100 µM
OVCAR-8
  GI50: 2.82 µM
OVCAR-8; [3]
  CC50: > 100 µM
OVCAR-8; read-out: pTGI (converted)
  TGI: 8.13 µM
HL-60(TB)
  GI50: 3.8 µM
  LC50: > 100 µM
HL-60(TB); read-out: pTGI (converted)
  TGI: > 100 µM
KM12
  GI50: 4.27 µM
  LC50 (50% net cell kill): > 100 µM
KM12; read-out: pTGI (converted)
  TGI: 74.1 µM
UO-31
  GI50: 4.07 µM
UO-31; [3]
  CC50: > 100 µM
UO-31; read-out: pTGI (converted)
  TGI: > 100 µM
CCRF-CEM
  GI50: 1.74 µM
  LC50: > 100 µM
CCRF-CEM; read-out: pTGI (converted)
  TGI: 5.62 µM
DU-145
  GI50: 29.5 µM
DU-145; [3]
  CC50: > 100 µM
DU-145; read-out: pTGI (converted)
  TGI: > 100 µM
MCF7
  GI50: 8.32 µM
MCF7; [3]
  CC50: > 100 µM
MCF7; read-out: pTGI (converted)
  TGI: > 100 µM
